From paper PMC8290212 (Bioorganic & medicinal chemistry letters, 2019)
Entries after “also recorded” stand apart in the source; their conditions may differ. Where two headings read alike, the source gives them in different places. Marks after values point to notes of the source that are not given here.

Columns and labels:
[1] = tested on: Influenza A virus H1N1, Influenza A/California/7/2009; assay type: cell-based
[2] = tested on: Influenza A virus H5N1, Influenza A/Vietnam/1203/2004 × A/PR/8/34 (recombinant H5N1); assay: microbe, parasite or virus in culture; assay type: cell-based; conditions: H5N1|PR/8, MDCK
[3] = tested on: A/PR/8/34 strain of influenza A virus (H1N1); assay type: cell-based
NS1-pYES yeast strain = assay: Yeast-based NS1 assay: reversal of NS1-induced slow-growth phenotype; assay type: cell-based; conditions: for restoration of yeast growth (reversal of slow growth phenotype): NS1-pYES strain, 50 μM, 22, 42 and 60 h
IFN-β mRNA = assay: RT-PCR analysis of IFN-β mRNA in MDCK cells; assay type: cell-based; conditions: MDCK infected with A/PR/8/34, MOI 2, 20 μM, 6 h
In short: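 MDCK cells infected with influenza A/PR/8/34 (MOI 2) and incubated with test compound (20 μM) for 6 h, then harvested. IFN-β mRNA detected by RT-PCR, with β-actin mRNA as reference. Poly(I:C)-induced cells were the positive control for IFN-β induction and RT-PCR. Uninfected cells received the same drug treatment and RT-PCR in parallel.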

[4] = microsomes; for Mouse Liver Microsomal Stability (% remaining) 0 min: 0 h; for Mouse Liver Microsomal Stability (% remaining) 15 min: 0.25 h; for Mouse Liver Microsomal Stability (% remaining) 30 min: 0.5 h
in vitro [5] = conditions: dog
in vitro [6] = conditions: human, Caco-2, Efflux Ratio
Caco-2 monolayer = conditions: human, Caco-2, 2 h
[7] = Mouse liver microsomal stability

## CCOc1cc(-c2c(C#N)c(O)nc3c2c(C)nn3-c2ccc(F)cc2)ccc1O [Compound 1]
[1]
  EC50: single digit micromolar
[2]
  EC50: 28.5 µM
MDCK cells
  Cytotoxicity towards host MDCK cells: without toxicity

## Cc1ccc(-n2nc(C)c3c(-c4ccc(O)c(O)c4)c(C#N)c(N)nc32)cc1C [Compound 4]
[3]
  dose response in the TCID50 assay: successfully decreased viral titer with increasing concentration
[1]
  EC50: single digit micromolar
NS1-pYES yeast strain
  restoration of yeast growth (reversal of slow growth phenotype): show the same behavior
IFN-β mRNA
  restoration of IFN-β mRNA levels in infected cells: significantly restored IFN-β mRNA levels
[4]
  Mouse Liver Microsomal Stability (% remaining) 0 min: 100 % remaining
  Mouse Liver Microsomal Stability (% remaining) 15 min: 78 % remaining
  Mouse Liver Microsomal Stability (% remaining) 30 min: 64 % remaining
In vitro [5]
  CC50: 24.5 µM

## Cc1nn(-c2ccc(Cl)cc2)c2nc(N)c(C#N)c(-c3ccc(O)c(O)c3)c12 [Compound 6]
[3]
  dose response in the TCID50 assay: successfully decreased viral titer with increasing concentration
NS1-pYES yeast strain
  restoration of yeast growth (reversal of slow growth phenotype): show the same behavior
IFN-β mRNA
  restoration of IFN-β mRNA levels in infected cells: significantly restored IFN-β mRNA levels
[4]
  Mouse Liver Microsomal Stability (% remaining) 0 min: 100 % remaining
  Mouse Liver Microsomal Stability (% remaining) 15 min: 93 % remaining
  Mouse Liver Microsomal Stability (% remaining) 30 min: 90 % remaining
In vitro [5]
  CC50: 24.5 µM
In vitro [6]
  efflux ratio at 2 h: 7.78

## COc1cc(-c2c(C#N)c(N)nc3c2c(C)nn3-c2ccc(F)cc2)ccc1O [Compound 10]
[3]
  dose response in the TCID50 assay: successfully decreased viral titer with increasing concentration
[1]
  EC50: single digit micromolar
[2]
  EC50: 3.6 µM
NS1-pYES yeast strain
  restoration of yeast growth (reversal of slow growth phenotype): show the same behavior
IFN-β mRNA
  restoration of IFN-β mRNA levels in infected cells: significantly restored IFN-β mRNA levels
[4]
  Mouse Liver Microsomal Stability (% remaining) 0 min: 100 % remaining
  Mouse Liver Microsomal Stability (% remaining) 15 min: 74 % remaining
  Mouse Liver Microsomal Stability (% remaining) 30 min: 60 % remaining
In vitro [5]
  CC50: 24.7 µM

## COc1cc(-c2ccnc3c2c(C)nn3-c2ccc(C(F)(F)F)cc2)ccc1O [Compound 32]
[3]
  dose response in the TCID50 assay: successfully decreased viral titer with increasing concentration
  selectivity index (SI): greater than 100 fold
  viral suppression (TCID50): 3 log units
[1]
  EC50: sub-micromolar
NS1-pYES yeast strain; 50 μM
  acute toxicity in yeast assay: does not display acute toxicity
NS1-pYES yeast strain
  restoration of yeast growth (reversal of slow growth phenotype): reversal of the slow growth phenotype; also recorded: reversed
IFN-β mRNA
  restoration of IFN-β mRNA levels in infected cells: significantly restored IFN-β mRNA levels
IFN-β mRNA; listed as C00006
  restoration of IFN-β mRNA levels in infected cells: Restores IFN-β mRNA levels
MDCK cells; dog
  Cytotoxicity towards host MDCK cells: did not affect cell viability at 5, 10, 50 and 100 μM
[4]
  Mouse Liver Microsomal Stability (% remaining) 0 min: 100 % remaining
  Mouse Liver Microsomal Stability (% remaining) 15 min: 66 % remaining
  Mouse Liver Microsomal Stability (% remaining) 30 min: 45 % remaining
Caco-2 monolayer
  Efflux Ratio: 1.20^b
In vitro [5]
  CC50: 19.8 µM
In vitro [6]
  efflux ratio at 2 h: 2.29

## COc1cc(-c2ccnc3c2c(C)nn3-c2cccc(C(F)(F)F)c2)ccc1O [Compound 33]
NS1-pYES yeast strain
  restoration of yeast growth (reversal of slow growth phenotype): show the same behavior
In vitro [5]
  CC50: 24.5 µM
[7]; 0 min
  Mouse Liver Microsomal Stability (% remaining) 0 min: 100 % remaining
[7]; 15 min
  Mouse Liver Microsomal Stability (% remaining) 15 min: 25 % remaining
[7]; 30 min
  Mouse Liver Microsomal Stability (% remaining) 30 min: 16 % remaining

## COc1cccc(-c2ccnc3c2c(C)nn3-c2ccc(F)cc2)c1 [Compound 37]
MDCK cells
  Cytotoxicity towards host MDCK cells: exhibited cytotoxicity

## NC(=O)c1ncn([C@@H]2O[C@H](CO)[C@@H](O)[C@H]2O)n1 [Ribavirin, reference compound]
[2]
  EC50: 32.2 µM
